Assay outcomes deposited in PubChem by several laboratories.
An excerpt weighted towards active compounds, which were near 1.8% of everything screened.
SUMO Mot1 rescue: blocks SUMOylation pathway, rescuing yeast Mot1-301 growth. S. cerevisiae Mot1-301 growth rescue, ATP luminescence, 38.5C; percent above DMSO median, 100 means doubled. growth rescue, % at 18.8 µM. 1% of 320,000 active;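 active means every valid replicate shows activation above 250% relative to neutral control wells; inactive means the rest, any valid replicate at or below 250%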;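 further: OY570 slx delta 5 strain wells were the positive control but not used for scaling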
Efflux pump inh: antifungal efflux pump inhibition, Nile Red retention | AID 485275 | S. cerevisiae Candida pump triplex | inhibition, % at 10 µM | 0.44% of 330,000 active;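 active means plate passing quality check with inhibition over a set limit, or well fluorescence over plate mean plus 4 SD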;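 further: Nile Red retained in pooled yeast measured as flow cytometry median fluorescence; 0% = buffer negative control and 100% = Enniatin B positive control; higher means more Nile Red kept so more efflux inhibition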
Cneo AK release: Cryptococcus neoformans lysis via adenylate kinase release; C. neoformans lysis, adenylate kinase release luminescence, 4 h; normalised: neutral wells 0, clomiphene wells 100; lysis activity, % at 15 µM; 0.2% of 360,000 active; AID 651654;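 active means mean lysis activity across replicates of at least 80%, whatever share of replicates individually reach that level; inactive means mean lysis activity below 80%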
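Test system: log-phase Cryptococcus neoformans yeast cells; Quantity: yeast cell density of 5 × 10^6 cells/mL; Buffer or medium: YPD; Doses: single compound concentration per well; Timing: 4 h at 37 °C static, read 1 h later; Measured by: AK luminescence; Read-out basis: lysis from increased AK signal; Control set: Clomiphene as positive control.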
C2C12 statin: suppression of simvastatin myotoxicity | C2C12 myotubes + simvastatin, ATP luminescence, 48 h; scaled: DMSO 0, geranylgeraniol control 100 | rescue of ATP level, % at 7.49 µM | 0.78% of 330,000 active;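 active means mean ATP rescue above about 67%, or every replicate alone reaching that limit, limit read from the data, passing the limit was not always enough; inconclusive means no clear call, values can overlap the other calls; inactive means mean under the limit and some replicate under it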;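 further: myotubes were challenged with 10 µM simvastatin during compound exposure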
* marks the source's active call; other numbers are inactive results; ? = inconclusive; . = no result shown; ! = a repeat was not active.

SMILES | SUMO Mot1 rescue | Efflux pump inh | Cneo AK release | C2C12 statin
O=C(OCc1cc([N+](=O)[O-])cc2c1OCOC2)c1ccc2ccccc2n1 | 292* | 0 | . | .
Cc1cc(C)c(NC(=O)Cn2nnc(C(=O)NCc3ccc4c(c3)OCO4)c2N)c(C)c1 | -4 | 0 | 1 | 92*
O=C(O)/C=C1\NC(=O)c2ccccc21 | 6 | 0 | -1 | 104*
CO[C@@H](CN(C)Cc1cc(F)ccc1F)[C@H](C)CN([C@@H](C)CO)S(=O)(=O)c1ccc(F)cc1 | . | . | 0 | -1
CN1[C@H](C(=O)N2CCc3ccccc3C2)[C@@H](CO)[C@@H]2Cn3c(ccc(-c4cccnc4)c3=O)[C@@H]21 | . | . | 104* | 3
O=C(/C=C/c1ccc(Cl)cc1)NC(=S)NN1CCCCC1c1cccnc1 (stereo not given) | 1 | 1 | . | .
Cc1cccc(NC(=O)c2cccc(NS(=O)(=O)c3ccc(Cl)cc3)c2)c1 | 168 | 1 | 0 | 105*
CCOC(=O)Cc1csc(NC(=O)CSc2nnnn2-c2ccc(CC)cc2)n1 | 19 | 0 | 2 | 11
Cc1noc(C)c1NC(=O)N(C)C[C@H]1Oc2ccc(NS(=O)(=O)c3cn(C)cn3)cc2CC(=O)N([C@H](C)CO)C[C@H]1C | . | . | 102* | 2
COc1ccc(NS(=O)(=O)Cc2ccccc2Cl)cn1 | 5 | 0 | 13 | -15
C[C@@H]1CCCCO[C@@H](CN(C)S(=O)(=O)c2cccs2)[C@H](C)CN([C@@H](C)CO)C(=O)c2cc(NC(=O)CCC(F)(F)F)ccc2O1 | . | . | 98* | .
CN1CCN(C2=Cc3ccccc3Sc3cc(F)ccc32)CC1 | 3 | 0 | 6 | 110*
CCCCN(C(=O)c1cnccn1)c1c(N)n(CCC)c(=O)[nH]c1=O | 21 | 0 | -2 | 0
C[C@@H]1CN([C@H](C)CO)C(=O)Cc2cc(NS(=O)(=O)c3ccc(Cl)cc3)ccc2O[C@H]1CN(C)Cc1ccccc1 | . | . | -7 | 96*
CCN(CCCNC(=O)C1CCC(=O)N1C(C)C)c1cccc(C)c1 (stereo not given) | 367 | 0 | 0 | 126*
O=C(C[C@@H]1CC[C@H](NC(=O)Cc2ccccn2)[C@H](CO)O1)NCCc1ccccc1 | . | . | 81* | 0
Cc1cc(=O)oc(C)c1C(=O)NC12CC3CC(CC(C3)C1)C2 | 366 | 0 | 2 | 2
Cc1ccc(N2C(=O)CC(NNc3nc4ccccc4s3)C2=O)cc1 (stereo not given) | . | 0 | 1 | .
C=CCc1cccc(CNc2c(C)cc(C)cc2C)c1O | 387* | 0 | . | .
CCS(=O)(=O)N1CCCCN2[C@H](C1)[C@@H](c1ccc(-c3ccc(C#N)cc3)cc1)[C@@H]2CO | . | . | 91* | -15
CN1CCC(=O)N(CCOc2ccccc2)CC1 | 9 | 0 | -3 | 3
COc1cc(/C=N/NC(=O)CCC(=O)Nc2ccc(F)cc2)ccc1O | -4 | 0 | -3 | 3
O=C(O)c1cc(N/N=C/C(Cl)=C/c2ccccc2)ccc1Cl | 6 | 0 | 1 | 5
Cc1nc2ccccn2c(=O)c1CCN1CCC(C(=O)c2ccc(F)cc2)CC1 | 427*! | 0 | 0 | 1
C#CC(=O)N(c1ccc(OC)c(OC)c1)C(C(=O)NC1CCCC1)c1cccs1 (stereo not given) | 33 | 0 | 1 | -933
SMILES | SUMO Mot1 rescue | Efflux pump inh | Cneo AK release | C2C12 statin
Cc1cccc(N2CCN(c3ccc(N4C(=O)CCCC4=O)cc3[N+](=O)[O-])CC2C)c1 (stereo not given) | 415* | 0 | -2 | 9
CCOc1ccc(C2C(C#N)=C(N)Oc3nc[nH]c(=O)c32)cc1OC (stereo not given) | 334* | 0 | 0 | -6
C[C@H](CO)N1C[C@H](C)[C@@H](CN(C)C(=O)C2CCOCC2)Oc2ncc(C#CCc3ccccc3)cc2C1=O | . | . | 86* | 8
Nc1nnc(SCC(=O)N2CCN(Cc3ccccc3)CC2)s1 | -3 | 0 | 1 | 4
CC/C(=N/Nc1ccccc1C)c1cnnc(SC)n1 | 17 | 0 | 1 | .
C[C@H]1CN([C@@H](C)CO)C(=O)c2cc(NS(=O)(=O)c3ccccc3)ccc2O[C@H]1CN(C)S(=O)(=O)c1ccccc1 | . | . | 0 | 51
C[C@H](CO)N1C[C@H](C)[C@@H](CN(C)Cc2ccc(Cl)c(Cl)c2)Oc2ccc(NS(C)(=O)=O)cc2CC1=O | . | . | 50 | 92*
CC(=O)C1=C(N2CCCCC2)CCC1=O | 0 | 0 | 1 | 95*
CCOC(=O)N1CCN(C(=O)c2ccc3c(=O)n(Cc4ccc(Cl)cc4)c(=S)[nH]c3c2)CC1 | 65 | 0 | 4 | 82*
C[C@@H]1CN([C@@H](C)CO)C(=O)c2cc(-c3cccc(F)c3)cnc2O[C@H]1CN(C)C(=O)C1CCOCC1 | . | . | -2 | -1
CN1C(=O)C2(NCCc3c2[nH]c2ccccc32)c2ccccc21 (stereo not given) | -21 | 0 | -1 | 58
CCOC(=O)c1ccc(N2C(=O)CC(N3CCN(C/C=C/c4ccccc4)CC3)C2=O)cc1 (stereo not given) | . | . | 0 | 127*
Cc1ccc(NC(=S)N2CCN(C(=O)c3ccccc3)CC2)c(C)c1 | 440* | 0 | . | .
COc1ccc(CN(C)C[C@H]2Oc3c(NC(=O)C4CC4)cccc3C(=O)N([C@H](C)CO)C[C@@H]2C)cc1 | . | . | 2 | 19
COc1ccc(-n2c(C)cc(C=O)c2C)cc1Cl | -4 | 0 | 2 | 102*
CCN(CC)S(=O)(=O)c1ccc(Cl)c(NC(=O)COC(=O)c2ccc([N+](=O)[O-])o2)c1 | -6 | 0 | -3 | 4
COc1ccc(C(N)=O)cc1N | 5 | 0 | 0 | 130*
CC(=O)C(=Nc1ccccc1Cl)NNc1ccc(Cl)cc1 | 141 | 0 | 1 | 152*
Cc1cc(N)n(-c2cc(C)c3ccccc3n2)n1 | . | 0 | . | .
Cc1c(Br)c([N+](=O)[O-])nn1CC(=O)Nc1nccs1 | -4 | 0 | . | .
Cc1cc(C)c(C#N)c(N2CCCC(C(N)=O)C2)n1 (stereo not given) | 4 | 0 | 1 | 170*
O=C(O)C(Cc1ccccc1)N1C(=O)c2cccc3cccc(c23)C1=O (stereo not given) | -8 | 0 | . | .
